Assay outcomes: PubChem BioAssay, several laboratories
Only some compounds are listed: those with a hit (about 1.1% of all), similar ones and a draw of the others.
hK5 inh: human KLK5 protease inhibitors, primary screen, biochemical, 1536-well | Kallikrein-5 (Homo sapiens), Q9Y337 | recombinant hK5, fluorogenic AMC substrate cleavage | inhibition, % at 5 µM | 210,000 tested, 0.59% active;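 active = inhibition of 40% or more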;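 also: 0% = enzyme controls without compound and 100% = no-enzyme blanks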
thrombin 1536: human alpha-thrombin inhibitors, primary screen, counter-screen for coagulation protease inhibitor project, biochemical, 1536-well, fluorogenic AMC substrate; Prothrombin (Homo sapiens), P00734; Boc-VPR-AMC fluorogenic substrate cleavage; inhibition, % at 5 µM; 220,000 tested, 0.26% active;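 active = inhibition at or above 40%; inactive = inhibition below 40%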;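 also: 0% = enzyme with no compound and 100% = wells without enzyme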
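System – human alpha-thrombin protein · Reagent – Boc-VPR-AMC substrate, 15 µM final · Compound – 5 µM single dose in 0.2% DMSO · Schedule – reaction at room temperature · Technique – AMC fluorescence at 355 nm excitation and 460 nm emission · Read-out basis – % inhibition relative to enzyme controls and enzyme-free blanks · Control set – no-compound enzyme wells and no-enzyme blanks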
Furin inhibitor: human furin inhibitors, primary screen, biochemical, fluorescence intensity. P09958. purified furin, fluorogenic substrate cleavage. inhibition, % at 20 µM or 30 µM. 220,000 tested, 0.061% active. AID 463115, 2010; in the data active = inhibition above about 25%
FXIa inh: human FXIa protease inhibitors, primary screen, biochemical, 1536-well; Coagulation factor XI (Homo sapiens), P03951; purified FXIa, Boc-Glu-Ala-Arg-AMC fluorogenic substrate; inhibition, % at 5 µM; 220,000 tested, 0.14% active; AID 798, 2007;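 active = inhibition of at least 40%; inactive = inhibition below 40%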;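 also: fluorescence of freed AMC excited at 355 nm; 0% = enzyme without compound and 100% = no enzyme blank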
FXIIa inh 1536: human FXIIa protease inhibitors, primary screen, biochemical, 1536-well; Coagulation factor XII (Homo sapiens), P00748; 220,000 tested, 0.3% active; AID 800, 2007; purified FXIIa, Boc-QGR-AMC fluorogenic substrate, 2 h; inhibition, % at 5 µM; in the data active = inhibition above about 40%;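 also: 0% = enzyme with no compound and 100% = blank without enzyme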
Target sequence (P00748 20-372 limits assumed): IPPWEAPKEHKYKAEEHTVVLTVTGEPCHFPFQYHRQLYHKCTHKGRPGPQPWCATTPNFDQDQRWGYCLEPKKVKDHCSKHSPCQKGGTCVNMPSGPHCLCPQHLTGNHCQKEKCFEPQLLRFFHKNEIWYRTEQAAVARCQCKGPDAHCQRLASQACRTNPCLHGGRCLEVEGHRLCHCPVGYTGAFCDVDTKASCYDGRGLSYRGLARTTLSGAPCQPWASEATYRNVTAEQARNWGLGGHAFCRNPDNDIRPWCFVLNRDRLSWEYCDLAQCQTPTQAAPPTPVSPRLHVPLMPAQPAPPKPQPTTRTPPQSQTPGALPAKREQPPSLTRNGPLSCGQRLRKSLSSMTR
Target sequence (P00748 373-615 limits assumed): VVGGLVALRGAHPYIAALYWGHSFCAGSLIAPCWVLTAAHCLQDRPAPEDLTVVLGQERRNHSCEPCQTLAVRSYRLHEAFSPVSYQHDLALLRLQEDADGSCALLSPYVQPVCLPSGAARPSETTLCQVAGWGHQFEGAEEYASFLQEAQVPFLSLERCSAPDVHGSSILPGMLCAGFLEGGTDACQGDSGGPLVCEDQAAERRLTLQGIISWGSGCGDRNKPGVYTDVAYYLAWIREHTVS
An asterisk follows results filed as active; · = not tested or not shown.

SMILES | hK5 inh | thrombin 1536 | Furin inhibitor | FXIa inh | FXIIa inh 1536
CCCC(=O)N=C1SC2CS(=O)(=O)CC2N1c1ccc(CC)cc1 (stereo unspecified) | -9 | -6 | -21 | 26 | 41*
Cc1cccc(NC(=O)Nc2ccc3c(c2)N(C)C(=O)CS3)n1 | 58* | 31 | -27 | -1 | 8
N#Cc1c(N)nc2c3c(sc(=N)c2c1N)NC(=O)CC3c1c(F)cccc1Cl (stereo unspecified) | 68* | 23 | -15 | 5 | 15
Cc1c(Cl)cccc1NC(=S)N(Cc1cccnc1)Cc1ccccc1Cl | 4 | -2 | -22 | -2 | 7
Cc1nonc1OCCCNc1ccc([N+](=O)[O-])cc1Cl | -6 | -8 | -29 | -1 | -4
Cc1ccc(/C=c2\sc3nc(-c4ccccc4Br)nn3c2=O)o1 | 12 | 104* | -23 | 8 | 6
O=c1oc(-c2ccco2)nc2ccccc12 | 44* | 8 | -11 | 22 | 6
O=C(C1CCN(Cc2nc(Cc3cccc(F)c3)no2)CC1)N1CCOCC1 | 4 | -7 | -26 | -2 | 9
CC(Sc1ncnc2sccc12)C(=O)Nc1ccc(C(N)=O)cc1 (stereo unspecified) | -3 | -4 | -38 | -1 | 5
O=C(c1ccc(Cn2c(=S)[nH]c3cc4c(cc3c2=O)OCO4)cc1)N1CCN(c2ncccn2)CC1 | -4 | -6 | -31 | -2 | 5
N#Cc1cnn(Cc2ccc(Cl)cc2)c1N | 9 | 0 | -17 | 36 | 58*
N/C(=N\O)c1ccc(N2CCN(c3ncccc3C(F)(F)F)CC2)nc1 | 10 | -3 | -6 | -4 | 2
Nc1c(C(=O)Nc2ccc(Cl)c(Cl)c2)sc2nc(-c3cccnc3)ccc12 | 48* | 4 | 4 | 9 | 11
CCN(CC)S(=O)(=O)c1ccc2c(c1)c(=O)c(C(=O)NCCCN(C)c1ccccc1)cn2C | 2 | -1 | -13 | -1 | 9
CCn1ncc(C2=NOC(C(=O)Nc3c(C)n(C)n(-c4ccccc4)c3=O)C2)c1C (stereo unspecified) | 60* | 39 | -15 | 5 | 6
N#Cc1c[nH]n2c(=O)c3c(nc12)CCC3 | -5 | -4 | -29 | -4 | 2
CN1C(=O)C(O)(c2sc(N)nc2-c2ccccc2)c2ccccc21 (stereo unspecified) | 56* | 13 | -12 | -2 | -3
CC1CCN(S(=O)(=O)c2ccc3nc(-c4ccccn4)cc(C(=O)NCCN(C)Cc4ccccc4)c3c2)CC1 | 18 | 34 | -13 | 30 | 66*
Cc1ccc(S(=O)(=O)n2nc(C)cc2C)cc1 | 43* | 27 | -13 | 1 | 1
CCCC(=O)Nc1ccc2c(c1)nc(CCN1CCCCC1)n2C | -3 | -4 | -17 | 4 | 7
O=C1CSC(c2ccc(Cl)cc2)N1Nc1nc(N2CCOCC2)nc(N2CCOCC2)n1 (stereo unspecified) | 9 | 7 | -20 | -2 | 3
Cc1sc2ncnc(N3CCCC(C)C3)c2c1C (stereo unspecified) | -18 | -4 | -9 | -5 | -8
CN1CCN(C(=O)c2ccc(C(F)(F)F)cc2)CC1 | 46* | 25 | -9 | 28 | 24
CNC(=O)c1c(NC(=O)c2cc(-c3cc(C)c(C)cc3O)n[nH]2)sc2c1CCCC2 | 7 | 2 | -18 | 1 | 7
CN(CC(=O)Nc1ccc(C#N)cc1)Cc1ccc(Cl)cc1Cl | 52* | 25 | -7 | -2 | 23
SMILES | hK5 inh | thrombin 1536 | Furin inhibitor | FXIa inh | FXIIa inh 1536
COc1ccc(S(=O)(=O)N2CCOCC2)cc1NC(=O)COC(=O)c1ccc(C)s1 | -14 | 73* | -25 | -6 | 0
COc1cc(C(=O)O/N=C2/C=C(C)C(=O)C=C2C)cc(OC)c1OC | -6 | -2 | -25 | 0 | 60*
COC(=O)c1ccc(NC(=S)NC2CC3CCC2C3)cc1 (stereo unspecified) | -16 | -11 | 0 | 9 | 5
O=C(CN(C(=O)c1ccc(Cl)cc1)C1CCCCC1)Nc1ccc(Cl)c([N+](=O)[O-])c1 | -6 | 2 | -6 | 6 | 11
O=C1/C(=C/C=C/c2ccco2)SC(=S)N1NS(=O)(=O)c1ccccc1 | 14 | 22 | 3 | 11 | 23
N#Cc1c[nH]n2c(=O)c3c(nc12)CCCC3 | 70* | 1 | -12 | -1 | -1
COc1ccc(/C=C(\C#N)c2n[nH]c(Cn3cncn3)n2)cc1 | 21 | 4 | 12 | 12 | 48*
Cn1c(SCC(=O)N2CCCC2)nc2cccnc21 | -5 | 0 | -17 | 2 | 10
Cc1onc(-c2ccccc2)c1C(=O)NCc1ccco1 | 6 | 0 | -23 | -1 | 13
N=c1oc2ccccc2cc1-c1nc(-c2ccc(Cl)cc2)cs1 | 47* | 18 | -14 | 14 | 7
COC(OC)c1ccc(C#N)c(SCc2ccc(C)cc2)n1 | -3 | 2 | -19 | -7 | 5
Cc1nc([N+](=O)[O-])cn1-c1nc2ccccn2c1[N+](=O)[O-] | 3 | 1 | -8 | 2 | 6
O=[N+]([O-])c1cccc(C=Nc2cc3c(cc2Br)OCCO3)c1 | 51* | 12 | -20 | 8 | -6
O=C(Oc1cccc2cccnc12)c1ccco1 | -18 | 1 | -7 | 3 | 13
CCCN1CCC2(CC1)C(C#N)=C(N)Oc1c2sc2nc(C)cc(C)c12 | -5 | 7 | -22 | 5 | 18
CC(O)C(=O)N/N=C/c1cccc2ccccc12 (stereo unspecified) | 41* | 48* | -1 | 6 | 13
c1ccc(N2CCN(c3nnc(Cc4cccnc4)c4ccccc34)CC2)nc1 | 43* | 5 | -9 | -1 | 4
Cc1ccccc1NC(=O)c1ccc(NC(=O)C2CC(=O)OC23CCCCC3)cc1 (stereo unspecified) | 15 | 64* | -11 | 31 | 17
Cc1cccc(NC(=S)NNC(=O)c2cc3c(s2)CCC(C)C3)c1C (stereo unspecified) | -94 | -14 | -4 | -5 | 0
COc1ccc(C(=O)NNC2=CC(=O)CC(C)(C)C2)cc1 | 49* | 15 | -9 | 14 | 12
O=C1c2ccccc2C(=O)N1CCCCN1CCN(CCCCN2C(=O)c3ccccc3C2=O)CC1 | · | · | 26* | · | ·
COc1ccc(NC(=S)N(CCCN2CCCC2)Cc2cccn2Cc2ccc(Cl)cc2)cc1Cl | · | -3 | -20 | -7 | 7
COc1ccc(NC(=O)Nc2ncn(Cc3cccc(C(F)(F)F)c3)n2)cc1OC | -8 | -2 | 29* | -2 | 19
COc1ccc(C2N3CC4(C)CN2CC(C)(C3)C4=O)cc1OC (stereo unspecified) | 61* | 17 | -32 | 16 | 32
CCn1c(C(C)NC(C)=O)nc2ccccc21 (stereo unspecified) | 57* | 21 | -11 | 5 | 3
CC(C)CCC(C(=O)O)C(C)CC(=O)Nc1ccn(-c2ccccc2)n1 (stereo unspecified) | -5 | -13 | -7 | -6 | -2
COC(=O)c1ccccc1NC(=O)N1CCN(S(=O)(=O)c2ccc(Cl)cc2)CC1 | 102* | 20 | -18 | -8 | 7
COc1cc(C2C3C(=O)N(Cc4ccccc4)C(=O)C3ON2c2ccccc2)cc(OC)c1OC (stereo unspecified) | -10 | 5 | -2 | -2 | 11
